Compound activity (PubChem BioAssay)
IMP-1 inhibitor: inhibitors of Pseudomonas aeruginosa IMP-1 metallo-beta-lactamase. inhibition, % at 5.6 µM. purified IMP-1, nitrocefin hydrolysis, epi-absorbance fluorescence. AID 1556. 0.45% of 290,000 active;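 active means inhibition above the mean plus 3 SD of all compounds in the same screening run, cut at about 4.5% in these data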;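 further: 0% = IMP-1 with DMSO and 100% = DMSO wells lacking enzyme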
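System: Purified IMP-1 | Read-out basis: Percent enzyme inhibition | Controls: IMP-1 with DMSO as 0%, enzyme-free DMSO as 100% | Replicates: One well per compound | Doses: 5.6 µM nominal single concentration | Detection: Epi-absorbance fluorescence, 480 nm excitation, 530 nm emission | Incubation: 25 °C, 15 min preincubation, 25 min reaction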
VIM-2 inh: blocks Pseudomonas aeruginosa VIM-2 metallo-beta-lactamase; purified VIM-2, nitrocefin hydrolysis, epi-absorbance fluorescence; inhibition, % at 5.6 µM; 0.89% of 290,000 active;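 active means inhibition above the mean of all tested compounds plus 3 SD, cutoff set per screening run, cut at about 7.5% in these data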;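 further: red hydrolysis product quenches plate fluorescence so inhibitors raise well fluorescence; 0% = enzyme with DMSO and 100% = DMSO without enzyme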
DNA FID counter-1: displaces DNA intercalator in HCV helicase counter-screen; DNA fluorescent intercalator displacement, fluorescence; inhibition, % at 7.9 µM; 0.17% of 290,000 active; AID 1845;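 further: 0% = vehicle and 100% = reference compound; higher means more ethidium bromide displaced from hairpin DNA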
HCV NS3 hel inh: HCV NS3 helicase inhibition. NS3 helicase DNA unwinding, Cy5 molecular beacon fluorescence. inhibition, % at 10.9 µM. AID 1800. 0.56% of 290,000 active;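 active means inhibition above the mean of all tested compounds plus 3 SD, set per campaign, cut at about 35% in these data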;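 further: 0% = DMSO wells and 100% = thioflavine S control wells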
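assay system = NS3 helicase fragment of HCV | buffer or medium = MOPS pH 6.5, MgCl2, DTT, Tween20, BSA | timing = 60 min unwinding reaction at 25 °C after ATP addition | signal = Cy5 beacon fluorescence read at start and 1 h | read-out basis = % inhibition of unwinding | control set = low DMSO, high thioflavine S at 110 µM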
NS3 helicase cf: HCV NS3 helicase inhibition, confirmation assay. 31% of 1,600 active. inhibition, % at 10.9 µM. NS3 helicase DNA unwinding, Cy5 molecular beacon fluorescence. shares compounds with HCV NS3 hel inh;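 active means inhibition above the mean of all tested compounds plus 3 SD, cutoff set per campaign, cut at about 36% in these data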
DNA FID counter-2: intercalator displacement, NS3 helicase counter-screen. shares compounds with HCV NS3 hel inh. DNA fluorescent intercalator displacement, fluorescence. inhibition, % at 7.9 µM. 4% of 1,600 active;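 further: 0% = vehicle and 100% = reference compound; higher means more displacement of ethidium bromide from the DNA hairpin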
* = called active by the depositor; nt = no result given. Most compounds without a hit are left out; they make up all but 1.9% or so of the library. Unless noted, no stated cut-off is given here; in the data, active means inhibition above about 37%; inactive means the rest.

SMILES	IMP-1 inhibitor	VIM-2 inh	DNA FID counter-1	HCV NS3 hel inh	NS3 helicase cf	DNA FID counter-2
Clc1ccc2c(NCc3ccccc3)ccnc2c1	-4	-3	-5	-12	nt	nt
CN1C(=O)Nc2cccc3cccc1c23	-2	2	-9	42*	-12	6
Cc1ccc(S(=O)(=O)c2cc3c(=O)n4ccccc4nc3n(CC3CCCO3)c2=N)cc1 (configuration not stated)	-4	-2	-1	4	nt	nt
Cn1cccc1CC(=O)NNC(=O)Nc1cccc(Cl)c1	-3	-2	-10	38*	-15	25
COc1ccc(S(=O)(=O)N2CCC(C(=O)NCCC(=O)Nc3nccs3)CC2)cc1	1	-4	-11	0	nt	nt
O=C(/C=C\c1ccc(-c2ccccc2)o1)c1ccccc1	-2	-2	-16	40*	17	53*
COc1ccc(NC(=O)c2cccs2)cc1C(=O)N1CCN(c2ccccc2)CC1	-2	-3	-49	-4	nt	nt
C=CCN(c1ccccc1)S(=O)(=O)c1ccc2c(c1)NC(=O)C(C)C(=O)N2 (configuration not stated)	-4	-3	-17	-4	nt	nt
CCOC(=O)c1c(CC(C)C)csc1NC(C)=O	-4	-2	-4	-5	nt	nt
CCOC(=O)c1cc([N+](=O)[O-])c([N+](=O)[O-])cc1NC(C)=O	0	2	7	11	nt	nt
C[C@H](NC(=O)[C@H]1N2C(=O)c3ccccc3C2SC1(C)C)C(=O)N1CCC[C@H]1C(=O)O (some centres not stated)	-1	1	-19	-7	nt	nt
O=C(Nc1ccccc1N1CCCC1)c1cccc(-c2cc3ccccc3oc2=O)c1	-2	-2	-15	42*	-6	-31
COc1ccc(-c2cc(Cl)cc3c(=O)c4ccccc4n(C)c23)cc1F	-2	7	5	67*	-3	-10
CC1CCCCN1C(=O)Cn1cc(C(=O)c2ccco2)c2ccccc21 (configuration not stated)	-1	1	-23	38*	-8	-24
CCCN(CC#CC(O)(c1ccccc1)c1cccnc1)CCC (configuration not stated)	-2	-2	-2	45*	-10	4
O=C(Nc1ccccc1)Nc1nnc(-c2ccccc2)o1	-2	-1	-3	-5	nt	nt
COc1ccc(CCNC/C=C/c2ccccc2)cc1	-1	1	10	-28	nt	nt
COc1cc2[nH]c(C(=O)NCc3ccccc3)cc2c(OC)c1OC	-2	-2	-27	-8	nt	nt
Cc1cc(C)c(NC(=O)CSc2ccc3nnc(CCNC(=O)c4ccccc4)n3n2)c(C)c1	-1	-2	-25	-1	nt	nt
Oc1ccc(Br)cc1/C=N/n1c(-c2ccccc2)n[nH]c1=S	3	3	-11	27	nt	nt
CC1=CC(C)(C)N2C(=O)C3(NCCc4c3[nH]c3ccccc43)c3cccc1c32 (configuration not stated)	-2	-5	-3	-5	nt	nt
CCC(=O)N1CCc2cc(Br)cc(S(=O)(=O)N3CCC(C(=O)NC(C)C)CC3)c21	-3	-1	-37	14	nt	nt
COc1ccccc1-c1cc(C2CC2)nc(N)c1C#N	2	0	-12	-4	nt	nt
CCCC1=NN2C(=N)/C(=C\c3ccc(OCCOc4ccc(NC(C)=O)cc4)c(OC)c3)C(=O)N=C2S1	-4	4	-24	24	nt	nt
COCCn1c(=O)[nH]c(=O)c2c1nc(-c1ccc(-c3ccc(Cl)cc3[N+](=O)[O-])o1)n2Cc1ccccc1	-3	-2	-25	36*	-6	-38
SMILES	IMP-1 inhibitor	VIM-2 inh	DNA FID counter-1	HCV NS3 hel inh	NS3 helicase cf	DNA FID counter-2
COc1ccc(/C=C2\Oc3cc(OC(=O)N4CCOCC4)ccc3C2=O)cc1	-2	-4	-2	1	nt	nt
O=C1NC(=S)S/C1=C\c1ccc(SCc2ccccc2)o1	2	-2	-10	47*	81*	22
O=C(CCN1CCC(c2ccc(Cl)s2)=N1)c1ccc(Cl)s1	-1	-2	-4	5	nt	nt
COc1cc(C(=O)NC(=S)Nc2ccc([N+](=O)[O-])cc2C)cc(OC)c1OC	2	-2	2	-13	nt	nt
CN(C)c1ccc(N=Cc2ccco2)cc1	-3	-4	3	41*	5	11
COc1ccc(OC)c(/C=C2\SC(=S)N(C(C(=O)O)c3ccccc3)C2=O)c1 (configuration not stated)	4.8*	4	-13	47*	84*	16
CCC(C)(C)c1ccc(OCC(=O)Nc2ccncc2)cc1	4	0	-2	-14	nt	nt
O=C(O)c1ccc(-n2nc(C(F)(F)F)c3c2-c2ccoc2CC3)cc1	1	0	-22	37*	51*	-14
O=S1(=O)CCOCCN1Cc1ccc(Cl)cc1Cl	-1	-2	-17	37*	-18	6
CN=c1scc(-c2cccs2)n1/N=C/c1ccc(O)c(O)c1O	-1	-1	-19	54*	-8	13
Cc1cc(C(=O)CSc2nnnn2-c2ccccc2)c(C)n1-c1ccc2c(c1)OCO2	-2	-2	-12	37*	5	-14
CC(c1ccccc1)n1c(N2CCNCC2)nc2c1c(=O)[nH]c(=O)n2C (configuration not stated)	-3	-1	-16	4	nt	nt
CC1=NN(c2ccccc2)C(=O)C1C=Nc1ccc(N(C)C)cc1 (configuration not stated)	0	0	-8	44*	-1	1
CCOc1ccc(NC(=O)c2cc3cc4ccc(C)cc4nc3o2)cc1	-4	-4	-2	47*	-17	-1
CCn1cc(S(=O)(=O)Nc2ccc(Cl)cc2F)cn1	-5	-2	-3	13	nt	nt
CC(C)C(C(=O)O)N1C(=O)/C(=C/c2cccn2C)SC1=S (configuration not stated)	-1	2	-16	35	nt	nt
Cc1cc(C(=O)NC2CCCN(Cc3ccc(Cl)cc3)C2)n(C)n1 (configuration not stated)	-3	-2	-8	1	nt	nt
CC1CCc2sc3nc(NCc4ccco4)n4ncnc4c3c2C1 (configuration not stated)	-1	0	-7	39*	-13	7
Clc1cccc(C2Nc3cccc4cccc(c34)N2)c1	2	4	0	55*	-10	13
N=c1c(S(=O)(=O)c2ccc(Cl)cc2)cc2c(=O)n3ccccc3nc2n1CCN1CCOCC1	-3	5	-2	-5	nt	nt
COc1ccc(Nc2cc(C)nc3ncnn23)c(OC)c1	-2	6	-8	-3	nt	nt
CC(C)(C)c1ccc(C(=O)Nc2nnc(SCC(=O)NCC3CCCO3)s2)cc1 (configuration not stated)	0	1	-27	-4	nt	nt
Clc1ccc(C2Nc3cccc4cccc(c34)N2)cc1Cl	6.1*	3	0	59*	-22	25
CN(c1ccc([N+](=O)[O-])cc1C(N)=O)C1CCCCC1	-5	0	0	4	nt	nt
COc1ccc2cc(-c3cc(C(=O)O)c4ccccc4n3)ccc2c1	-1	-2	-24	40*	45*	-6
C=CCNc1nc2ccccc2nc1NS(=O)(=O)c1ccc(Cl)cc1	-3	-4	-32	36*	32	-25
